The results in this text go back to ChEMBL document CHEMBL3098049, “Concise synthesis and biological evaluation of 2-Aroyl-5-amino benzo[b]thiophene derivatives as a novel class of potent antimitotic agents” (J Med Chem, 2013).

The term IC50 denotes the midpoint of a concentration-inhibition curve.

Series [1] deals with HeLa. Put plainly: Effect on cyclin B protein expression in human HeLa cells at 10 to 100 nM after 24 to 48 hrs by Western blot analysis. The class given is functional, cell-based. An outline of the steps: (§1)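 HeLa cultures treated 24 or 48 h, washed in cold PBS, lysed 30 min at 0 °C, clarified at 15000g. 20 μg protein run on 7.5−15% gradient SDS-PAGE and blotted to PVDF. Primary antibodies 2 h at room temperature, peroxidase secondary 60 min, ECL detection. Membranes stripped and reprobed for β-actin as loading control.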
(Immunoblotting shows a protein as a band on a membrane.)

In series [2] the test system is Jurkat. Nature of the series: Cell cycle arrest in human Jurkat cells assessed as accumulation at G2/M phase at 15 to 30 nM after 24 hrs by propidium iodide staining-based flow cytometric analysis relative to control. The class given is functional. A digest of the protocol: (§2)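 Jurkat cells treated for 24 h, fixed, PI-labelled and analysed by flow cytometry for cell-cycle phase distribution. Mean of three independent experiments.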
(In flow cytometry, cells or beads pass a laser one at a time.)

In series [3] the test system is HeLa. Nature of the series: Cell cycle arrest in human HeLa cells assessed as accumulation at G2/M phase after 24 hrs by propidium iodide staining-based flow cytometric analysis. The format is functional. A digest of the protocol:
(§3)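 HeLa cells (5 × 10⁵) treated for 24 h. Harvested, fixed in 70% ethanol chilled to 0 °C, then suspended in RNase with 0.1% Triton X-100. DNA stained with PI, analysed by flow cytometry as DNA-content histograms. Mean of three independent experiments.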

The nature of series [4]: Inhibition of bovine brain tubulin polymerization preincubated for 15 mins followed by GTP addition measured for 20 mins by turbidometric analysis. Details: species or system Bos taurus.
Series [5] has as its system HeLa. Put plainly: Cell cycle arrest in human HeLa cells assessed as accumulation at G2/M phase at 15 to 30 nM after 24 hrs by propidium iodide staining-based flow cytometric analysis relative to control. The format is functional. An outline of the steps: as §3
A further series has as its system HUVEC. Put plainly: Cytotoxicity against HUVEC assessed as growth inhibition after 72 hrs by MTT assay. The class given is cell-based. Particulars: Homo sapiens. An outline of the steps: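 HUVECs were detached with EDTA/trypsin at confluence, and only passages 1–6 were used. Cells were exposed to varying compound concentrations, and viability was read by MTT after 72 h. IC50 is the concentration reducing cell growth by 50%, as the mean of three independent experiments.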
(In general: Tetrazolium assays rely on reduction of a dye to a coloured formazan, in cell work by metabolically active cells.)

The subject of series [6] is HeLa. Put plainly: Cytotoxicity against human HeLa cells assessed as growth inhibition after 48 hrs by coulter counting analysis. The format is functional, cell-based.
The nature of series [7]: Cytotoxicity against mouse FM3A/0 cells assessed as growth inhibition after 48 hrs by coulter counting analysis. The format is functional, cell-based. Particulars: FM3A/0, 48 h.
For series [8], the system named is Jurkat. Put plainly: Cell cycle arrest in human Jurkat cells assessed as accumulation at G2/M phase at 10 nM after 24 hrs by propidium iodide staining-based flow cytometric analysis. The format is functional. An outline of the steps:
as §2

Series [9] has as its system HeLa. Nature of the series: Cell cycle arrest in human HeLa cells assessed as accumulation at G2/M phase at 10 nM after 24 hrs by propidium iodide staining-based flow cytometric analysis. The format is functional. A digest of the protocol: as §3
Series [10] is described as follows: Selectivity ratio of IC50 for HUVEC to IC50 for mouse FM3A/0 cells. The format is ADME, cell-based. The following applies: HUVEC and FM3A/0 cells, read-out: Ratio IC50.
Series [11] is described as follows: Selectivity ratio of IC50 for HUVEC to IC50 for human Molt4/C8 cells. The format is ADME, cell-based. Particulars: HUVEC and Molt4/C8 cells, read-out: Ratio IC50.
Another series concerns Mus musculus. Nature of the series: Toxicity in Balb/c-nu mouse xenografted with human MNNG-HOS cells assessed as change in body weight at 50 mg/kg, ip administered once every 3 days for 9 days measured after day 18. The class given is organism-based. Set-up: dose 50 mg/kg, route intraperitoneal. Particulars: in vivo. An outline of the steps: (§4)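 MNNG/HOS osteosarcoma cells grown to exponential phase, suspended in FBS-free MEM (10⁷ cells/mL), 0.1 mL injected into back hypodermis of nude mice. At ~100 mm³, 12 mice randomised to three groups (vehicle, CA-4P in isotonic saline, test in 5% DMSO/olive oil). 50 mg/kg ip at 0.01 mL/g on days 0, 3, 6, 9. Tumour volume and body weight tracked; tumours excised and weighed day 18; […].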

Series [12] deals with MNNG-HOS. Nature of the series: Antitumor activity against human MNNG-HOS cells xenografted in Balb/c-nu mouse assessed as tumor growth inhibition at 50 mg/kg, ip measured after 3 days. Set-up: dose 50 mg/kg. Particulars: HOS-TE85. The format is functional, organism-based.
For series [13], the system named is MNNG-HOS. Nature of the series: Antitumor activity against human MNNG-HOS cells xenografted in Balb/c-nu mouse assessed as reduction in tumor weight at 50 mg/kg, ip administered once every 3 days for 9 days measured after day 18. The class given is functional, organism-based. Details: dose 50 mg/kg. The following applies: HOS-TE85. An outline of the steps:
as §4

In series [14] the test system is MNNG-HOS. Put plainly: Antitumor activity against human MNNG-HOS cells xenografted in Balb/c-nu mouse assessed as tumor growth inhibition at 50 mg/kg, ip measured on day 18 relative to vehicle-treated control. The format is functional. Particulars: HOS-TE85, ip, 432 h, route intraperitoneal, read-out: TGI. An outline of the steps: as §4
Series [15] deals with MNNG-HOS. Nature of the series: Cytotoxicity against human MNNG-HOS cells. The following applies: HOS-TE85. The class given is functional, cell-based.
The subject of series [16] is HeLa. Put plainly: Downregulation of Bcl-2 protein expression in human HeLa cells at 10 to 100 nM after 24 to 48 hrs by Western blot analysis. The format is functional, cell-based. An outline of the steps:
as §1

For series [17], the system named is HeLa. Nature of the series: Induction of apoptosis in human HeLa cells assessed as caspase-9 cleavage at 10 to 100 nM after 24 to 48 hrs by Western blot analysis. The class given is functional, cell-based. An outline of the steps:
as §1

Series [18] deals with HeLa. Nature of the series: Induction of mitochondrial ROS generation in human HeLa cells at 15 to 250 nM by H2-DCFDA staining-based flow cytometric analysis. The following applies: TDE = time-dependent effect. The class given is functional, cell-based. An outline of the steps: (§5)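 HeLa cells incubated 24 or 48 h with compound, stained with H₂-DCFDA, and intracellular ROS measured by flow cytometry. Mean of three independent experiments.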

Series [19] concerns HeLa. Put plainly: Induction of mitochondrial membrane depolarization in human HeLa cells at 15 to 250 nM by JC-1 staining-based fluorescence assay. The format is functional, cell-based. Particulars: TDE = time-dependent effect. A digest of the protocol:
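HeLa cells treated 24 or 48 h, then stained with JC-1. Cells with depolarised mitochondria quantified by flow cytometry. Mean of three independent experiments.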

In series [20] the test system is HeLa. Put plainly: Induction of mitochondrial ROS generation in human HeLa cells after 24 to 48 hrs by H2-DCFDA staining-based flow cytometric analysis. The class given is functional, cell-based. An outline of the steps:
as §5

The target in series [21] is T1, M-phase inducer phosphatase 3 (Homo sapiens) (UniProt P30307).
T1 sequence (whole entry): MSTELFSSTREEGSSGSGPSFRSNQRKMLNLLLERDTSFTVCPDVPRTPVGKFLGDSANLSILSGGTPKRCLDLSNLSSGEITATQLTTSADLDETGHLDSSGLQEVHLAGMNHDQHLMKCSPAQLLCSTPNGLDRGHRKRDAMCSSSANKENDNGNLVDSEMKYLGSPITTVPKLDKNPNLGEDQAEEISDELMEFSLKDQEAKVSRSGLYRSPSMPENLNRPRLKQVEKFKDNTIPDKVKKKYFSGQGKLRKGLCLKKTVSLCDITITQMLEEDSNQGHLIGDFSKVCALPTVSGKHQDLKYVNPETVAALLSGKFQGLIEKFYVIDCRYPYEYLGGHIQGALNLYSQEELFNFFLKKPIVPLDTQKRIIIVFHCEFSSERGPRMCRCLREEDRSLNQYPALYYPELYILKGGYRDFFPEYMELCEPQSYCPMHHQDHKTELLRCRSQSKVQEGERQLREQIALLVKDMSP
Nature of the series: Increase of cdc25c phosphorylation at Ser216 in human HeLa cells at 10 to 100 nM after 48 hrs by Western blot analysis. The format is cell-based. An outline of the steps:
as §1

The structures appear in SMILES notation. Calls of active or inactive are those of the source. The calls are words filed in the database; no cut-off is given here.

Consider `COc1cc(C(=O)c2cc3cc(N)cc(OC)c3s2)cc(OC)c1OC`, for which the outcome (in the series with HeLa [1]; in [21]) was inactive. The Activity with Jurkat [2] was 40%; in the series on HeLa [3], “Dose-dependent effect”; in the series on HeLa [5], >80%; in the series with Mus musculus, “Non-toxic”; in the series with HeLa [18] it was “tde”; with HeLa [19] it was “tde”. Besides, the Activity result in the series on HeLa [20] is “Dose-dependent effect”. Moreover, the IC50 in series [4] turned out to be 520 nM; with HUVEC it was 5500 nM; with HeLa [6], 8 nM; in series [7], 12 nM; in the series with MNNG-HOS [15], 1 nM. In addition, the result with Jurkat [8], in the series with HeLa [9], with MNNG-HOS [13], in the series on HeLa [16] and in the series on HeLa [17] was Active. In addition, the selectivity ratio in series [10] and in series [11] was 460 throughout. Also, the TGI entry in the series with MNNG-HOS [12] was “Active”. Moreover, the inhibition in vivo at 50 mg/kg with MNNG-HOS [14] is 62%.
